We go through 7 compounds from ChEMBL document CHEMBL1158477, “Synthesis, in vivo evaluation, and molecular modeling studies of new pyrazolo[5,1-c][1,2,4]benzotriazine 5-oxide derivatives. Identification of a bifunctional hydrogen bond area related to the inverse agonism” (J Med Chem, 2009).

The species entered for one test is Bos taurus. Kind of test: Displacement of [3H]flumazenil from GABAA/Benzodiazepine receptor in bovine brain at 10 uM. Put shortly: (§1)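 Bovine brain membranes; displacement of specific [3H]flumazenil (Ro15-1788) binding. Percent inhibition measured at 10 μM; Ki determined only when inhibition at that concentration exceeded 80%. Ki given as mean ± SEM of five determinations.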
(Loss of bound radioactivity is the signal in a displacement assay; it reports binding, not function.)

Test [1] in a line: Displacement of [3H]flumazenil from GABAA/Benzodiazepine receptor in bovine brain. Also on record: species or system Bos taurus. In outline: as §1

SMILES strings stand for the structures. Where only a bound is given, the exact number is not on record here.

One may read the Ki as a measure of affinity in units of concentration, obtained from inhibition or displacement. Read a low Ki as higher affinity.

For `CCCCCCCCOc1ccc2c(c1)n1ncc(I)c1n[n+]2[O-]`, the Activity in the test filed under Bos taurus was above 80%. In test [1], the Ki came to 1620 nM.

`COc1ccc(COc2ccc3c(c2)n2ncc(I)c2n[n+]3[O-])cc1` showed an Activity in the test listed under Bos taurus above 80%. In test [1], this compound displayed a Ki of 4.5 nM.

In the test listed under Bos taurus, `[O-][n+]1nc2c(Br)cnn2c2cc(-c3ccccc3)ccc21` came in with an Activity above 80%. Moreover, the Ki in test [1] was 802 nM.

In the test listed under Bos taurus, `O=C(OCc1cccs1)c1cnn2c1n[n+]([O-])c1ccc(Oc3ccccc3)cc12` showed an Activity above 80%. The compound also returned a Ki in test [1] of 0.7 nM.

In the test filed under Bos taurus, `[O-][n+]1nc2c(I)cnn2c2cc(OCCc3ccccc3)ccc21` yielded an Activity above 80%. The compound further returned a Ki in test [1] of 43 nM.

`[O-][n+]1nc2c(I)cnn2c2cc(OCc3ccccc3OC(F)(F)F)ccc21` showed an Activity in the test filed under Bos taurus above 80%. The same compound returned an inhibitory constant (Ki) in test [1] of 6.6 nM.

As to `[O-][n+]1nc2c(I)cnn2c2cc(OCc3ccco3)ccc21`, the Activity in the test listed under Bos taurus was above 80%. For the same compound, the Ki in test [1] came out at 0.8 nM.
